Test results: ChEMBL document CHEMBL4706553, “Discovery of potent small molecule PROTACs targeting mutant EGFR” (Eur J Med Chem, 2020)
Activity calls are given as the source filed them.

Experiments:
[1] = tested on: Protein cereblon/Epidermal growth factor receptor (Homo sapiens), P00533+Q96SW2 [UNDEFINED MUTATION]; experiment: Protac activity at CRBN/EGFR del19 mutant in human HCC827 cells assessed as induction of EGFR degradation at 333 nM measured after 24 hrs by Western blot analysis; assay type: cell-based
Outline: (§1)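 HCC827 cells seeded at 0.5–1 × 10⁶ per well, grown 24 h, then treated at the stated concentrations for 24 h. EGFR^del19 level by Western blot with anti-EGFR antibody and β-actin loading control.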

[2] = tested on: Protein cereblon/Epidermal growth factor receptor (Homo sapiens), P00533+Q96SW2 [UNDEFINED MUTATION]; experiment: Protac activity at CRBN/EGFR del19 mutant in human HCC827 cells assessed as induction of EGFR degradation at 33 nM measured after 24 hrs by Western blot analysis; assay type: cell-based; outline: as §1
[3] = tested on: A-431; experiment: Antiproliferative activity against human A431 cells expressing wild type EGFR assessed as cell growth inhibition measured after 72 hrs by MTT assay; assay type: functional, cell-based; settings: A-431, 72 h
Outline: (§2)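 Cells were seeded at 3000–8000/well and allowed 24 h, then exposed to serial compound concentrations for 72 h. MTT (5 mg/mL stock in PBS) was added for 4 h, supernatant removed and DMSO added. IC50, defined as 50% growth inhibition, was derived by nonlinear regression (log inhibitor vs response).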

[4] = tested on: HCC827; experiment: Antiproliferative activity against human HCC827 cells expressing EGFR del19 mutant assessed as cell growth inhibition measured after 72 hrs by MTT assay; assay type: functional, cell-based; settings: HCC827, 72 h
Outline: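 HCC827 cells were kept in RPMI-1640 with 10% heat-inactivated FBS, 1% sodium pyruvate, 1% glutamine and 1% penicillin-streptomycin at 37 °C and 5% CO₂, seeded at 3000–8000/well and rested 24 h. Compounds were applied as a concentration series for 72 h. MTT (5 mg/mL stock in PBS) was given for 4 h, then medium was removed and DMSO added. IC50 came from nonlinear regression (log inhibitor vs response).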

[5] = tested on: NCI-H1975; experiment: Antiproliferative activity against human H1975 cells expressing EGFR L858R/T790M mutant assessed as cell growth inhibition measured after 72 hrs by MTT assay; assay type: functional, cell-based; settings: NCI-H1975, 72 h
Outline: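 MTT assay on H1975 cells grown in RPMI-1640 with 10% heat-inactivated FBS and 1% penicillin-streptomycin at 37 °C and 5% CO₂. Cells were seeded at 3000–8000 per well and left 24 h, then exposed to a concentration series for 72 h. MTT (5 mg/mL stock in PBS) was added for 4 h, supernatant removed and formazan dissolved in DMSO. IC50 was fitted by nonlinear regression (log inhibitor vs response).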

[6] = tested on: HepG2; experiment: Antiproliferative activity against human HepG2 cells expressing VEGFR2 assessed as cell growth inhibition measured after 72 hrs by MTT assay; assay type: functional, cell-based; settings: HepG2, 72 h; outline: as §2
[7] = tested on: von Hippel-Lindau disease tumor suppressor/Epidermal growth factor receptor (Homo sapiens), P00533+P40337 [UNDEFINED MUTATION]; experiment: Protac activity at VHL/EGFR del19 mutant in human HCC827 cells assessed as induction of EGFR degradation at 33 to 333 nM measured after 24 hrs by Western blot analysis; assay type: cell-based; settings: dose 33-333 nM; outline: as §1
[8] = target: T1, Protein cereblon/Epidermal growth factor receptor (Homo sapiens, UniProt P00533+Q96SW2); experiment: Protac activity at CRBN/EGFR in human A431 cells assessed as induction of degradation of EGFR at 0.1 to 3.3 uM incubated for 48 hrs by Western blot analysis; assay type: cell-based; settings: A-431, dose 0.1-3.3 µM
[9] = tested on: Protein cereblon/Epidermal growth factor receptor (Homo sapiens), P00533+Q96SW2 [UNDEFINED MUTATION]; experiment: Protac activity at CRBN/EGFR del19 mutant in human HCC827 cells assessed as induction of EGFR degradation at 33 nM incubated for 24 hrs measured following compound wash-out for 24 to 48 hrs by Western blot analysis; assay type: cell-based
Outline: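 HCC827 cells (RPMI-1640, 10% heat-inactivated FBS, 1% sodium pyruvate, 1% glutamine, 37 °C, 5% CO₂) treated at 33 nM for 24 h. Medium then replaced with compound-free medium, and protein harvested at the stated times. EGFR read by Western blot; n = 2.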

[10] = tested on: Protein cereblon/Epidermal growth factor receptor (Homo sapiens), P00533+Q96SW2 [UNDEFINED MUTATION]; experiment: Protac activity at CRBN/EGFR del19 mutant in human HCC827 cells assessed as maximal induction of EGFR degradation at 33 nM measured after 48 hrs by Western blot analysis; assay type: cell-based
Outline: (§3)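 HCC827 cells seeded at 0.5–1 × 10⁶ per well, then treated at the stated concentrations for 48 h. EGFR by Western blot; n = 3. DC₅₀ (concentration giving 50% EGFR loss) by nonlinear regression, log(inhibitor) vs response.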

[11] = tested on: Protein cereblon/Epidermal growth factor receptor (Homo sapiens), P00533+Q96SW2 [UNDEFINED MUTATION]; experiment: Protac activity at CRBN/EGFR del19 mutant in human HCC827 cells assessed as induction of EGFR degradation at 0.033 uM pretreated with ubiquitination inhibitor, MLN4924 for 2 hrs followed by incubation with compound for 24 hrs by Western blot analysis; assay type: cell-based
[12] = tested on: Protein cereblon/Epidermal growth factor receptor (Homo sapiens), P00533+Q96SW2 [UNDEFINED MUTATION]; experiment: Protac activity at CRBN/EGFR del19 mutant in human HCC827 cells assessed as induction of EGFR degradation at 0.033 uM pretreated with CRBN ligand, lenalidomide for 2 hrs followed by incubation with compound for 24 hrs by Western blot analysis; assay type: cell-based
[13] = tested on: Protein cereblon/Epidermal growth factor receptor (Homo sapiens), P00533+Q96SW2 [UNDEFINED MUTATION]; experiment: Protac activity at CRBN/EGFR del19 mutant in human HCC827 cells assessed as induction of EGFR degradation at 33 nM by Western blot analysis; assay type: cell-based; settings: time 12-72 hrs, TDE = time-dependent effect
Outline: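 Time course in HCC827 cells at 33 nM, with protein harvested at each stated time point. EGFR^del19 detected by Western blot.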

[14] = tested on: Protein cereblon/Epidermal growth factor receptor (Homo sapiens), P00533+Q96SW2 [UNDEFINED MUTATION]; experiment: Protac activity at CRBN/EGFR del19 mutant in human HCC827 cells assessed as induction of EGFR degradation at 0.033 uM pretreated with EGFR inhibitor, F for 2 hrs followed by incubation with compound for 24 hrs by Western blot analysis; assay type: cell-based
[15] = tested on: Protein cereblon/Epidermal growth factor receptor (Homo sapiens), P00533+Q96SW2 [UNDEFINED MUTATION]; experiment: Protac activity at CRBN/EGFR del19 mutant in human HCC827 cells assessed as induction of EGFR degradation at 0.033 uM pretreated with proteasome inhibitor, MG132 for 2 hrs followed by incubation with compound for 24 hrs by Western blot analysis; assay type: cell-based
[16] = tested on: Protein cereblon/Epidermal growth factor receptor (Homo sapiens), P00533+Q96SW2 [UNDEFINED MUTATION]; experiment: Protac activity at CRBN/EGFR del19 mutant in human HCC827 cells assessed as induction of EGFR degradation at 0.033 uM pretreated with autophagy inhibitor, chloroquine for 2 hrs followed by incubation with compound for 24 hrs by Western blot analysis; assay type: cell-based
[17] = target: T1, Protein cereblon/Epidermal growth factor receptor; experiment: Protac activity at CRBN/EGFR del19 mutant in human HCC827 cells assessed as induction of EGFR degradation measured after 48 hrs by Western blot analysis; assay type: cell-based; outline: as §3
[18] = tested on: von Hippel-Lindau disease tumor suppressor/Epidermal growth factor receptor (Homo sapiens), P00533+P40337 [L858R,T790M]; experiment: Protac activity at VHL/EGFR L858R/T790M mutant in human H1975 cells assessed as induction of degradation of EGFR at 0.33 to 1 uM incubated for 24 hrs by Western blot analysis; assay type: cell-based; settings: NCI-H1975, dose 0.33-1 µM
Outline: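 H1975 cells, after 24 h seeding, treated at the stated concentrations for 24 h. EGFR by Western blot with β-actin loading control.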

[19] = tested on: von Hippel-Lindau disease tumor suppressor/Epidermal growth factor receptor (Homo sapiens), P00533+P40337 [UNDEFINED MUTATION]; experiment: Protac activity at VHL/EGFR del19 mutant in human HCC827 cells assessed as induction of EGFR degradation at 1 to 33 nM incubated for 24 hrs by Western blot analysis; assay type: cell-based; settings: dose 1-33 nM; outline: as §1

CN(CCOCCOCCOCCOCCN1CCN(c2ccc(Nc3ncc4nc(Nc5ccccc5)n(C5CCCC5)c4n3)cc2)CC1)CC(=O)Nc1cccc2c1CN(C1CCC(=O)NC1=O)C2=O (stereo not drawn)
Activity [1]: inactive
Activity [2]: Active
IC50 [3]: 2720 nM
IC50 [4]: 2.83 nM
IC50 [5]: 3340 nM
IC50 [6]: > 5000 nM

O=C1CCC(N2Cc3c(NC(=O)CCCCCCCN4CCN(c5ccc(Nc6ncc7nc(Nc8ccccc8)n(C8CCCC8)c7n6)cc5)CC4)cccc3C2=O)C(=O)N1 (stereo not drawn)
Activity [1]: inactive
Activity [2]: Active
IC50 [3]: 240 nM
IC50 [4]: 2.61 nM
IC50 [5]: 3780 nM
IC50 [6]: > 5000 nM

Cc1ncsc1-c1ccc(CNC(=O)[C@@H]2C[C@@H](O)CN2C(=O)[C@@H](NCCOCCOCCOCCN2CCN(c3ccc(Nc4ncc5nc(Nc6ccccc6)n(C6CCCC6)c5n4)cc3)CC2)C(C)(C)C)cc1
Activity [7]: inactive
IC50 [4]: 54.4 nM
IC50 [5]: 2100 nM
IC50 [6]: > 5000 nM

CN(CCOCCOCCOCCN1CCN(c2ccc(Nc3ncc4nc(Nc5ccccc5)n(C5CCCC5)c4n3)cc2)CC1)CC(=O)Nc1cccc2c1CN(C1CCC(=O)NC1=O)C2=O (stereo not drawn)
Activity [8]: inactive
Activity [9]: inactive
Activity [1]: inactive
Emax [10]: 82%
Activity [2]: Active
IC50 [3]: 1860 nM
IC50 [4]: 2 nM
Activity [11]: inactive
Activity [12]: inactive
Activity [13]: Tde
Activity [14]: inactive
Activity [15]: Active
IC50 [5]: 3180 nM
Activity [16]: inactive
DC50 [17]: 1.91 nM
IC50 [6]: > 5000 nM

C=CC(=O)Nc1cc(Nc2nccc(-c3cn(C)c4ccccc34)n2)c(OC)cc1N(C)CCN(C)C [OSIMERTINIB]
IC50 [4]: 0.97 nM

Cc1ncsc1-c1ccc(CNC(=O)[C@@H]2C[C@H](O)CN2C(=O)[C@@H](NC(=O)CCCCCCN2CCN(c3ccc(Nc4ncc5nc(Nc6ccccc6)n(C6CCCC6)c5n4)cc3)CC2)C(C)(C)C)cc1
Activity [18]: inactive
IC50 [4]: 15.8 nM
IC50 [5]: > 10000 nM
Activity [19]: inactive

Cc1ncsc1-c1ccc(CNC(=O)[C@@H]2C[C@@H](O)CN2C(=O)[C@@H](NCCOCCOCCN2CCN(c3ccc(Nc4ncc5nc(Nc6ccccc6)n(C6CCCC6)c5n4)cc3)CC2)C(C)(C)C)cc1
Activity [7]: inactive
IC50 [4]: 53.5 nM
IC50 [5]: 1100 nM
IC50 [6]: > 5000 nM
